According to ChEMBL document CHEMBL1152475, “Investigation of the antioxidant properties of some new 4-hydroxycoumarin derivatives” (Eur J Med Chem, 2009):
Activity calls are given as the source filed them. No cut-off for these calls is given here.

How the values were obtained:
HUVEC = assay: Cytoprotective activity against linoleic acid hydroperoxide-induced toxicity in HUVEC cells after 3 hrs; format: functional, cell-based; conditions: Homo sapiens
[1] = Antioxidant activity assessed as luminol-dependent chemiluminescence at 100 uM relative to control; format: functional
Method in brief: (§1)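 Chemiluminescence run in 1 ml PBS with 0.1 mM luminol and 0.06 mM NaOCl to generate ClO⁻. Compound at several concentrations up to 10^-4 mol/L, or buffer for controls. CL recorded every 50 ms after NaOCl addition in flash mode. Scavenger index (CL-SI) expressed relative to the buffer control, set at 100%.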

HL-60 = assay: Cytotoxicity against human HL60 cells; format: functional, cell-based
EJ = assay: Cytotoxicity against human EJ cells; format: functional, cell-based
[2] = Antioxidant activity assessed as decrease in luminol-dependent chemiluminescence's scavenger index; format: functional; method in brief: as §1
[3] = Antioxidant activity assessed as luminol-dependent chemiluminescence at 1 uM; format: functional; method in brief: as §1

For O=c1ccc2cc(O)c(O)cc2o1, the Activity (HUVEC) was “Active”.
For CCOC(=O)C(C(C)=O)C(c1ccc(C(=O)O)cc1)c1c(O)c2ccccc2oc1=O (stereo not given), the Activity [1] was “Active”.
With CCOC(=O)C(C(C)=O)C(c1cccc([N+](=O)[O-])c1)c1c(O)c2ccccc2oc1=O (stereo not given) the Activity [1] was 7%, the Activity (HL-60) was “Active” and the Activity (EJ) was “Active”. The Activity [2] was “Dose-dependent effect”.
With CCOC(=O)C(C(C)=O)C(c1ccc(O)cc1)c1c(O)c2ccccc2oc1=O (stereo not given) the Activity [1] was “Active” and the Activity [3] was “Active”.
For CCOC(=O)C(C(C)=O)C(c1cc(OC)c(OC)c(OC)c1)c1c(O)c2ccccc2oc1=O (stereo not given), the Activity [1] was “Active” and the Activity [2] was “Dose-dependent effect”.
